Experiment [1] has as its system R4-3T3 NIH3T3 HSF-1 GFP / Tet-On RFP fluorescence, 48 h. Put plainly: GFP reporter loss versus dox-driven RFP – NIH3T3 R4-3T3 cells, dry powder, dose response (AID 602269). The method, boiled down: (§1)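 Material: R4-3T3 mouse NIH3T3 fibroblasts with heat-shock-element GFP and Tet-On RFP reporters. Benchmarks: positive control Didemnin B, 400 nM. Reagent: doxycycline 2 µg/mL final and heat shock. Detection: bottom-read fluorescence, GFP ex 485/em 535 nm, RFP ex 550/em 595 nm. Times: 2 h 42 °C shock, then 48 h 37 °C.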

Test in experiment [2]: as above
The following applies: R4-3T3 NIH3T3 HSF-1 GFP / Tet-On RFP fluorescence, 48 h; at 26 µM (top of the series). The essentials: as §1

Results filed as inconclusive are left out. Activity calls are given as the source filed them.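 The calls were made as follows: active = active in every separate test run, each with half-maximal potency at or below twice its top valid dose; inconclusive = test runs disagree, or a flat partial drop, or poor fit; inactive = inactive in every test run, including signal rising instead.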

Regarding `O=C1C=C(NCCN2CCOCC2)C(=O)c2cnccc21`, the AC50 in experiment [1] was 2280 nM.
As for `CCc1ccc(NC(=O)C2C3CCC(O3)C2C(=O)O)cc1` (stereo unspecified), the activity change, negative = inhibition in experiment [2] was -14.3% (inactive).
Regarding `O=C(CCl)N1CCCC1c1ccc2c(c1)OCCO2` (stereo unspecified), the AC50 in experiment [1] was 1180 nM.
Turning to `CC(C)(C)C(=O)NC(=S)NNC(=O)c1sc2ccccc2c1Cl`, the AC50 in experiment [1] is 4550 nM.
On the same count and under the same terms, then `Oc1ccc(Br)cc1/C=N/Nc1ccccn1`, with 994 nM; and `CC1=NNC(=O)/C1=C\c1cn(-c2ccccc2)nc1-c1ccc(Cl)cc1`, with 1270 nM.

One may read the AC50 as the concentration giving half of the maximal activity seen.

The values are drawn from PubChem BioAssay AID602269 (Broad Institute, 2012).
